Values after ≈ are worked out from the molar mass of the structure shown. Active and inactive are the calls of the source. The rule behind the calls is not given here.
Tests used:
Assay type in all cases: functional
KB [1] = experiment: Cytotoxicity against human KB cells by sulforhodamine B assay; settings: read-out: ED50 (the source's name)
In short: (§1)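 Cells grown in RPMI-1640 with 25 mM HEPES, 0.25% sodium bicarbonate, 10% FBS and 100 µg/mL kanamycin. Freshly trypsinized cells were seeded at 1500-7500 per well, and compounds were added from DMSO-diluted stock. After 3 days, attached cells were fixed with cold 50% TCA, stained with 0.4% SRB, and read at 562 nm. ED50 is the mean of ≥3 independent determinations.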

[2] = Cytotoxicity against human KB-VIN cells by sulforhodamine B assay; settings: KBVIN, read-out: ED50 (the source's name); in short: as §1
[3] = Selectivity index, ratio of ED50 for human KB cells to ED50 for vincristine-resistant human KB-VIN cells
In short: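 The ratio uses ED50 values from the 3-day SRB assay run in parallel on KB and vincristine-resistant KB-VIN cells. For each line, ED50 is the concentration giving 50% reduction in 562 nm absorbance relative to untreated cells, averaged over ≥3 independent determinations.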

A549 = experiment: Cytotoxicity against human A549 cells by sulforhodamine B assay; settings: for EC50: read-out: ED50 (the source's name); in short: as §1
MCF7 = experiment: Cytotoxicity against human MCF7 cells by sulforhodamine B assay; settings: read-out: ED50 (the source's name); in short: as §1
HCT-8 = experiment: Cytotoxicity against human HCT8 cells by sulforhodamine B assay; settings: for EC50: read-out: ED50 (the source's name); in short: as §1
PC-3 = experiment: Cytotoxicity against human PC3 cells by sulforhodamine B assay; settings: for EC50: read-out: ED50 (the source's name); in short: as §1
KB [4] = experiment: Cytotoxicity against human KB cells at 20 ug/mL by sulforhodamine B assay

Compound | EC50 (KB [1]) [µg/mL] | EC50 [2] [µg/mL] | Ratio ED50 [3] | EC50 (A549) [µg/mL] | EC50 (MCF7) [µg/mL] | EC50 (HCT-8) [µg/mL] | EC50 (PC-3) [µg/mL] | Activity (KB [4]) [%] | Activity (A549) | Activity (HCT-8) | Activity (PC-3)
COC1=C(C)C(O)=C2C(=O)C=C(c3ccccc3)OC2C1(C)C (configuration not stated) | 38.5 (≈ 123 µM) | 23 (≈ 73.6 µM) | 1.7 |  |  |  |  |  |  |  | 
CCC1=C(O)c2c(occ(-c3ccccc3)c2=O)C(CC)(CC)C1=O | 16 (≈ 47.3 µM) | 3.5 (≈ 10.3 µM) | 4.6 | 18 (≈ 53.2 µM) | 10 (≈ 29.6 µM) | 12 (≈ 35.5 µM) | > 20 |  |  |  | 
CCc1ccc(-c2cc(=O)c3c(O)c(CC)c(O)c(CC)c3o2)cc1 | > 20 | 5 (≈ 14.8 µM) | >4 |  |  |  |  |  |  |  | 
COC1=CC(O)=C2C(=O)C=C(c3ccccc3)OC2C1(C)C (configuration not stated) | 1.8 (≈ 6.03 µM) | 1.8 (≈ 6.03 µM) | 1 |  |  |  |  |  |  |  | 
CC1=C(O)c2c(oc(-c3c(C)cc(C)cc3C)cc2=O)C(C)(C)C1=O [2,4,6-TRIMETHYL DESMOSDUMOTIN B] |  | 5.82 (≈ 17.2 µM) | >3.4 |  |  |  |  | <50 |  |  | 
CCC1=C(O)c2c(oc(-c3cccc4ccccc34)cc2=O)C(CC)(CC)C1=O [2-(NAPHTHALEN-1-YL)-6,8,8-TRIETHYL DESMOSDUMOTIN B] | 0.6 (≈ 1.54 µM) | 0.3 (≈ 0.772 µM) | 2 | 0.6 (≈ 1.54 µM) | 0.2 (≈ 0.515 µM) | 0.4 (≈ 1.03 µM) | 0.4 (≈ 1.03 µM) |  |  |  | 
CC1=C(O)c2c(oc(-c3cccc4ccccc34)cc2=O)C(C)(C)C1=O [2-(NAPHTHALEN-1-YL)DESMOSDUMOTIN B] | 0.51 (≈ 1.47 µM) | 0.16 (≈ 0.462 µM) | 3.2 | 0.6 (≈ 1.73 µM) | 0.6 (≈ 1.73 µM) | 0.4 (≈ 1.15 µM) | 0.5 (≈ 1.44 µM) |  |  |  | 
CC1=C(O)c2c(oc(-c3ccccc3C)cc2=O)C(C)(C)C1=O [2-METHYL DESMOSDUMOTIN B] | 37.3 (≈ 120 µM) | 1.75 (≈ 5.64 µM) | 21.3 |  |  |  |  |  |  |  | 
CC1=C(O)c2c(oc(-c3cc(C)cc(C)c3)cc2=O)C(C)(C)C1=O [3,5-DIMETHYL DESMOSDUMOTIN B] | 53 (≈ 164 µM) | 2.91 (≈ 8.97 µM) | 18.2 |  |  |  |  |  |  |  | 
CCc1ccc(-c2cc(=O)c3c(o2)C(C)(C)C(=O)C(C)=C3O)cc1 [4-ETHYL DESMOSDUMOTIN B] | 20 (≈ 61.7 µM) | 1.54 (≈ 4.75 µM) | 13 |  |  |  |  |  |  |  | 
CC1=C(O)c2c(oc(-c3ccc(C)cc3)cc2=O)C(C)(C)C1=O [4-METHYL DESMOSDUMOTIN B] | 22.5 (≈ 72.6 µM) | 1.09 (≈ 3.51 µM) | 20.7 |  |  |  |  |  |  |  | 
CCC1=C(O)c2c(oc(-c3ccccc3)cc2=O)C(CC)(CC)C1=O [6,8,8-TRIETHYL DESMOSDUMOTIN B] | > 80 | 0.36 (≈ 1.06 µM) | >222 |  | > 20 |  |  |  | inactive | inactive | inactive
CCC1=C(O)c2c(oc(-c3cc4ccccc4c4ccccc34)cc2=O)C(CC)(CC)C1=O [6,8,8-TRIETHYL-2-(PHENANTHREN-9-YL) DESMOSDUMOTIN B] | 5 (≈ 11.4 µM) | 4.3 (≈ 9.81 µM) | 1.2 | 8 (≈ 18.2 µM) | 4 (≈ 9.12 µM) | 5.6 (≈ 12.8 µM) | 6 (≈ 13.7 µM) |  |  |  | 
CCC1=C(O)c2c(oc(-c3ccccc3C)cc2=O)C(CC)(CC)C1=O [6,8,8-TRIETHYL-2-METHYL DESMOSDUMOTIN B] | 18 (≈ 51.1 µM) | 0.1 (≈ 0.284 µM) |  |  |  |  |  |  |  |  | 
CCC1=C(O)c2c(oc(-c3ccc(CC)cc3)cc2=O)C(CC)(CC)C1=O [6,8,8-TRIETHYL-4-ETHYL DESMOSDUMOTIN B] | 8 (≈ 21.8 µM) | 0.025 (≈ 0.0682 µM) | 320 |  |  |  |  |  |  |  | 
CCC1=C(O)c2c(oc(-c3ccc(C)cc3)cc2=O)C(CC)(CC)C1=O [6,8,8-TRIETHYL-4-METHYL DESMOSDUMOTIN B] | 13.8 (≈ 39.2 µM) | 0.03 (≈ 0.0851 µM) | 460 | 16 (≈ 45.4 µM) | > 20 | 15 (≈ 42.6 µM) | 18 (≈ 51.1 µM) |  |  |  | 
CCC1=C(OC)C(CC)(CC)C2OC(c3ccccc3)=CC(=O)C2=C1O (configuration not stated) [6,8,8-TRIETHYL-7-METHOXY DESMOSDUMOTIN B] | 20 (≈ 56.4 µM) | 15.5 (≈ 43.7 µM) | 1.3 |  |  |  |  |  |  |  | 
CCCC1=C(O)c2c(oc(-c3ccccc3)cc2=O)C(CCC)(CCC)C1=O [6,8,8-TRIPROPYL DESMOSDUMOTIN B] | 4 (≈ 10.5 µM) | 0.63 (≈ 1.66 µM) | 6.4 |  |  |  |  |  |  |  | 
CCCC1=C(OC)C(CCC)(CCC)C2OC(c3ccccc3)=CC(=O)C2=C1O (configuration not stated) [6,8,8-TRIPROPYL-7-METHOXY DESMOSDUMOTIN B] | 8.5 (≈ 21.4 µM) | 7 (≈ 17.7 µM) | 1.2 |  |  |  |  |  |  |  | 
CCC1=C(O)c2c(oc(-c3ccccc3)cc2=O)C(C)(C)C1=O [6-ETHYL-8,8-DIMETHYL DESMOSDUMOTIN B] | > 20 | 0.6 (≈ 1.93 µM) | >33 |  |  |  |  |  |  |  | 
CC1=C(O)C(C)(C)c2oc(-c3ccccc3)cc(=O)c2C1=O [DESMOTUMOTIN B] | > 40 | 2 (≈ 6.75 µM) | >20 | > 20 | > 20 |  |  |  |  | inactive | inactive
CC[C@]1(O)C[C@H]2CN(CCc3c([nH]c4ccccc34)[C@@](C(=O)OC)(c3cc4c(cc3OC)N(C=O)[C@H]3[C@@](O)(C(=O)OC)[C@H](OC(C)=O)[C@]5(CC)C=CCN6CC[C@]43[C@@H]65)C2)C1 [VINCRISTINE] | 0.015 (≈ 0.0182 µM) | 7 (≈ 8.49 µM) | 0.002 | 0.004 (≈ 0.00485 µM) | 0.01 (≈ 0.0121 µM) | 0.02 (≈ 0.0242 µM) | 0.01 (≈ 0.0121 µM) |  |  |  | 

From ChEMBL document CHEMBL1150376, “Antitumor agents 260. New desmosdumotin B analogues with improved in vitro anticancer activity” (2008)
